SUMO Mot1 rescue = inhibitors of SUMOylation pathway: yeast Mot1-301 growth rescue; S. cerevisiae Mot1-301 growth rescue, ATP luminescence, 38.5C; percent above DMSO median, 100 means doubled; growth rescue, % at 18.8 µM; 1% of 320,000 active; AID 2716;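 active = every valid replicate shows activation above 250% relative to neutral control wells; inactive = the rest, any valid replicate at or below 250%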;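 also: OY570 slx delta 5 strain wells were the positive control but not used for scaling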
Cneo AK release = causes C. neoformans cell lysis | adenylate kinase release luminescence, 4 h; normalised: neutral wells 0, clomiphene wells 100 | AID 651654 | lysis activity, % at 15 µM | 0.2% of 360,000 active;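 active = mean lysis activity across replicates of at least 80%, whatever share of replicates individually reach that level; inactive = mean lysis activity below 80%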
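Test system: log-phase Cryptococcus neoformans yeast cells; Quantity: yeast cell density of 5 × 10^6 cells/mL; Buffer or medium: YPD; Doses: single compound concentration per well; Timing: 4 h at 37 °C static, read 1 h later; Measured by: AK luminescence; Read-out basis: lysis from increased AK signal; Control set: Clomiphene as positive control.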
Statin myotox sup = suppression of simvastatin myotoxicity; C2C12 myotubes + simvastatin, ATP luminescence, 48 h; scaled: DMSO 0, geranylgeraniol control 100; 0.78% of 330,000 active; AID 602340; rescue of ATP level, % at 7.49 µM;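 active = mean ATP rescue above about 67%, or every replicate alone reaching that limit, limit read from the data, passing the limit was not always enough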;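 also: myotubes were challenged with 10 µM simvastatin during compound exposure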
Mot1 SUMO dose = inhibits SUMO pathway, affecting Mot1-301 yeast growth; AID 493004; 2,300 tested, under 10 active; shares compounds with SUMO Mot1 rescue; growth activity, percent, % at 42 µM; S. cerevisiae Mot1-301 galactose growth, ATP luminescence, 24 h; -100 = growth of slx-deleted rescue strain;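 active = Signal drops as the depositor expects, and the fitted half-maximal dose is no more than ten times the top valid tested dose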;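 also: more negative values mean stronger growth rescue toward the control strain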
Starred values were filed as active, the others as inactive. Compounds with a hit are over-represented: about 1.5% of the library has one in this group of screens.

For CCOC(=O)c1sc(N/N=C/c2ccc(N(C)C)cc2)nc1C the results were SUMO Mot1 rescue active, Cneo AK release -1, Statin myotox sup -18 and Mot1 SUMO dose 0.
`CCCCCCC(C)n1[nH]c(=O)c2c(C)cc(=O)[nH]c21` (configuration not stated) gave SUMO Mot1 rescue 531*, Cneo AK release 0 and Mot1 SUMO dose 0.
C[C@H](CO)N1C[C@H](C)[C@@H](CN(C)S(=O)(=O)c2ccc(Cl)cc2)Oc2ccc(NC(=O)Cc3cn(C)c4ccccc34)cc2C1=O was read as Cneo AK release -2 and Statin myotox sup 29.
`O=C(Cn1cnc2ccccc2c1=O)N1CCOCC1` gave SUMO Mot1 rescue -5.
For O=C(Cc1ccc(Cl)cc1)c1ccc(O)cc1 the results were SUMO Mot1 rescue 10.
Cc1c(C(=O)OCC(=O)Nc2ccc(S(N)(=O)=O)cc2)oc2c1ccc1ccccc12 was read as SUMO Mot1 rescue 500*, Statin myotox sup 3 and Mot1 SUMO dose -1.
COc1ccc(C(=O)N/C(=C\c2cc(OC)c(OC)cc2[N+](=O)[O-])C(=O)NCCO)cc1 was read as SUMO Mot1 rescue 993* and Mot1 SUMO dose 0.
CC(C)C#Cc1ccc2c(c1)O[C@H](CN(C)C(=O)c1cccc(F)c1)[C@H](C)CN([C@@H](C)CO)S2(=O)=O was read as Cneo AK release 4 and Statin myotox sup -12.
C[C@@H](NC(=O)C[C@H]1CC[C@@H]2[C@H](COC[C@H](O)CN2C(=O)Nc2cccc(F)c2)O1)c1ccccc1 was read as Cneo AK release 1 and Statin myotox sup -15.
`CO[C@@H]1CN(C)C(=O)c2cc(NS(=O)(=O)CC(F)(F)F)ccc2OC[C@H](C)N(C(=O)NC(C)C)C[C@H]1C` gave Cneo AK release -3 and Statin myotox sup -2.
For COc1ccc(NC2=C(c3ccc(OC)cc3)C(=O)c3ccccc32)cc1 the results were SUMO Mot1 rescue 9 and Cneo AK release 1.
For Cc1cccc(Nc2cc(=O)[nH]c(=O)[nH]2)c1C the results were SUMO Mot1 rescue -11.
For COc1ccc(C#Cc2cnc3c(c2)C(=O)N([C@H](C)CO)C[C@H](C)[C@H](CN(C)CC2CCCC2)O3)cc1 the results were Cneo AK release 2 and Statin myotox sup 1.
Screening COc1ccc(NC(=O)N2C[C@@H](O)COC[C@@H]3O[C@@H](CC(=O)NCc4ccccc4OC)CC[C@H]32)cc1 returned Cneo AK release 2 and Statin myotox sup 19.
`C[C@H]1CN([C@@H](C)CO)C(=O)c2cc(NC(=O)Nc3ccc(C(F)(F)F)cc3)ccc2O[C@@H]1CN(C)C(=O)Nc1ccc2c(c1)OCO2` gave Cneo AK release -1 and Statin myotox sup 54.
Screening N#CCc1c(C#N)c(N)nc(N2CCN(C=O)CC2)c1C#N returned SUMO Mot1 rescue -6.
`CS(=O)(=O)N1CCN(C(=O)c2cc(-c3ccccc3)nc3ccccc23)CC1` gave SUMO Mot1 rescue 36, Cneo AK release -2 and Statin myotox sup 19.
Screening C[C@@H]1CN([C@H](C)CO)S(=O)(=O)c2ccc(Br)cc2O[C@H]1CN(C)S(=O)(=O)c1ccc(F)cc1 returned Cneo AK release 0 and Statin myotox sup 22.
For CO[C@@H]1CN(C)C(=O)c2ccc(NC(=O)C3CCCCC3)cc2OC[C@@H](C)N(Cc2nccs2)C[C@H]1C the results were Cneo AK release -3 and Statin myotox sup 3.
For CCN(CC)C(=O)CSc1nc2ccsc2c(=O)n1CCCC(=O)NCCc1ccc(S(N)(=O)=O)cc1 the results were SUMO Mot1 rescue 14.
CCOC(=O)CN1NC2(CCC(C(C)(C)C)CC2)NC1=S (configuration not stated) was read as SUMO Mot1 rescue 500*, Cneo AK release 1, Statin myotox sup 13 and Mot1 SUMO dose 0.
`C[C@H](CO)N1C[C@H](C)[C@@H](CN(C)C(=O)CCCN(C)C)OCc2cn(nn2)CCCC1=O` gave Cneo AK release -1 and Statin myotox sup 6.
Screening CC(C)C(NC(=O)c1ccccc1)C(=O)NCC(c1ccccc1)N(C)C (configuration not stated) returned SUMO Mot1 rescue active and Mot1 SUMO dose 0.
Screening CCN1CCN(CC(=O)N2N=CCC2c2ccccc2)CC1 (configuration not stated) returned SUMO Mot1 rescue 805*, Cneo AK release 2, Statin myotox sup -8 and Mot1 SUMO dose 0.
For O=C(CCCN1CCC(O)(c2ccc(Br)cc2)CC1)c1ccc(F)cc1 the results were SUMO Mot1 rescue 272, Cneo AK release 2 and Statin myotox sup -2.
`Cc1ccccc1-c1ccc([C@H]2[C@@H](CO)N3CCCCN(S(=O)(=O)c4cn(C)cn4)C[C@H]23)cc1` gave Cneo AK release 1.
For Cc1ccc2c(c1)N(S(=O)(=O)c1ccc(F)cc1)C(C(C)(C)C)CO2 (configuration not stated) the results were SUMO Mot1 rescue 12, Cneo AK release 1 and Statin myotox sup -1.
Screening CC(Oc1ccc(Cl)cc1Cl)C(=O)NCCN1CCOCC1 (configuration not stated) returned SUMO Mot1 rescue 77.
`CC(=O)Nc1sc2c(c1C(c1ccc(F)cc1)N1CCOCC1)CCCC2` (configuration not stated) gave SUMO Mot1 rescue 385*, Cneo AK release -1, Statin myotox sup 28 and Mot1 SUMO dose 0.
`Cc1c(NC(=O)c2ccc(N(C)S(C)(=O)=O)cc2)c(=O)n(-c2ccccc2)n1C` gave SUMO Mot1 rescue active, Cneo AK release 1, Statin myotox sup 5 and Mot1 SUMO dose 1.
Screening O=C(Nc1ccc(Cl)c(Cl)c1)N[C@@H]1CC[C@H](CCNC(=O)c2ccc(F)cc2)O[C@@H]1CO returned Cneo AK release 6 and Statin myotox sup 0.
`COC(=O)C1=C(C)N(Cc2ccccc2)C(=S)N[C@H]1c1cccc(F)c1` gave SUMO Mot1 rescue 584*, Cneo AK release 180*, Statin myotox sup 5 and Mot1 SUMO dose 1.
Screening CCCN1C(=O)c2ccc(C(=O)Nc3nccs3)cc2C1=O returned SUMO Mot1 rescue 544*, Statin myotox sup -19 and Mot1 SUMO dose 1.
Screening CCC(C)(C)NC(=O)C(c1ccc(C)cc1)N(CC1CCCO1)C(=O)CNC(=O)c1cccs1 (configuration not stated) returned SUMO Mot1 rescue 688*, Cneo AK release 0, Statin myotox sup 7 and Mot1 SUMO dose 0.
Screening CC=Cc1ccc2n(c1=O)C[C@@H]1[C@@H](CO)[C@H](C(=O)N3CCCCC3)N(C(=O)CC)[C@H]21 (mixture of isomers) returned Cneo AK release 37 and Statin myotox sup 16.

Compound activity from PubChem.
